This note sets out measurements from ChEMBL document CHEMBL2396611, “Synthesis and mechanism of hypoglycemic activity of benzothiazole derivatives” (J Med Chem, 2013).

SMILES strings stand for the structures. The source made the active and inactive calls. No cut-off for these calls is given here.

A short description of data set [1]: Half life in BALB/c mouse liver microsomes at 2 uM. In kind it is ADME, Microsome. (In general: Liver microsomes are vesicles of endoplasmic reticulum, rich in cytochrome P450 enzymes.)
For data set [2], the target named is 5'-AMP-activated protein kinase catalytic subunit alpha-2 (Homo sapiens) (UniProt P54646). Kind of data set: Activation of human recombinant AMPK at 20 uM after 30 mins relative to control. A digest of the protocol: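 Recombinant human full-length AMPK assayed with a commercial luminescent kit. Compound at 20 μM or DMSO vehicle (1% v/v) added to the reaction mix for 30 min at ambient temperature. Activity read by luminometer against a calibration curve; basal activity with DMSO set as 100%.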

The target in data set [3] is 5'-AMP-activated protein kinase catalytic subunit alpha-2 (Rattus norvegicus) (UniProt Q09137). Kind of data set: Increase in AMPK-mediated myc-tagged GLUT4 translocation in rat L6 cell plasma membrane at 25 uM after 5 hrs by colorimetric analysis. A digest of the protocol:
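L6 lines stably carrying GLUT4myc or GLUT1myc, treated 5 h with test agent or DMSO; insulin given for 30 min. Live myotubes incubated with rabbit anti-c-Myc (1:200), washed, fixed in 3% formaldehyde, then HRP anti-rabbit IgG (1:2000). Developed with OPD and read at 492 nm to give relative surface transporter abundance.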

Data set [4] has as its target Cytochrome P450 2C19 (Homo sapiens, UniProt P33261). Kind of data set: Inhibition of CYP2C19 (unknown origin) by luminescent based assay. In kind it is ADME.
Data set [5] concerns L6. Kind of data set: Activation of AMPKalpha in rat L6 cells assessed as phosphorylation at Thr172 at 100 uM after 4 hrs by Western blot analysis relative to control. In kind it is cell-based. In outline:
(§1)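 L6 myotubes treated 4 h with increasing compound concentrations (5 to 150 μM) or DMSO. Whole-cell lysates immunoblotted for pThr172-AMPKα, AMPKα and α-tubulin; phosphorylation expressed relative to DMSO-treated control.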
Background: In western blotting, separated proteins are transferred to a membrane and probed.

Data set [6] addresses 5'-AMP-activated protein kinase catalytic subunit alpha-2 (Rattus norvegicus) (UniProt Q09137). Kind of data set: Activation of AMPK in rat L6 cells assessed as AS-160 phosphorylation at Thr642 after 30 mins by Western blot analysis relative to control.
Data set [7] has as its system L6. Kind of data set: Activation of AMPKalpha in rat L6 cells assessed as phosphorylation at Thr172 at 150 uM after 4 hrs by Western blot analysis. It is filed as cell-based. In outline:
as §1

The target in data set [8] is Cytochrome P450 2C9 (Homo sapiens, UniProt P11712). Kind of data set: Inhibition of CYP2C9 (unknown origin) by luminescent based assay. It is filed as ADME.
The test system of data set [9] is L6. The data set is described as follows: Activation of AMPKalpha in rat L6 cells assessed as phosphorylation at Thr172 at 10 uM after 4 hrs by Western blot analysis relative to control. It is filed as cell-based. In outline:
as §1

Data set [10] addresses 5'-AMP-activated protein kinase catalytic subunit alpha-2 (Rattus norvegicus) (UniProt Q09137). Kind of data set: Activation of AMPK in rat L6 cells assessed as AS-160 phosphorylation at Thr642 at 25 uM after 3 hrs by Western blot analysis relative to control. It is filed as cell-based. A digest of the protocol:
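Fully differentiated L6 myotubes, preincubated 3 h with or without 5 μM Compound C. Test agents: compound at 25 μM for 3 h, sorbitol 250 mM for 40 min, AICAR 4 mM for 30 min. Whole-cell lysates probed by Western blot for pSer79-ACC, ACC, pThr642-AS-160, AS-160 and α-tubulin; band densities summarized, n=3, vs respective controls.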

For data set [11] the target is unchanged. The data set is described as follows: Activation of AMPK in rat L6 cells assessed as increase of [3H]dGlc uptake at 25 uM after 5 hrs relative to control. In kind it is cell-based. A digest of the protocol: (§2)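 Fully differentiated L6 myotubes preincubated 24 h in αMEM with 2% FCS and 23.0 mmol/L D-glucose, then 4 h serum-free with 0.5% BSA. Compound or DMSO vehicle given for the indicated times or concentrations. Uptake read after 5 min at room temperature in PBS pH 7.4 with 0.1 mmol/L dGlc and 1.3 μCi/mL [3H]dGlc, by scintillation of SDS lysates. Zero-time basal rate set as 100%; n=6.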

Data set [12] shares this target. The data set is described as follows: Activation of AMPK in rat L6 cells assessed as increase of [3H]dGlc uptake at 25 uM up to 24 hrs. In kind it is cell-based. In outline:
as §2

Data set [13] relates to L6. The data set is described as follows: Increase of [3H]dGlc uptake in rat L6 cells after 5 hrs in presence of AMPK inhibitor compound C. In kind it is functional, cell-based. A digest of the protocol:
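Differentiated L6 myotubes held 24 h in αMEM with 2% FCS and 23.0 mM D-glucose, then serum-free medium with 0.5% BSA for 4 h. Compound C (5 µM) added 5 h before the uptake assay, alongside 25 µM test agent. Cells rinsed in PBS, then given 0.1 mM dGlc with 1.3 µCi/mL [3H]dGlc in PBS pH 7.4 for 5 min at room temperature. Lysed in 0.1% SDS and counted by scintillation; n=6.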

The target of data set [14] is 5'-AMP-activated protein kinase catalytic subunit alpha-2 (Rattus norvegicus) (UniProt Q09137). Kind of data set: Activation of AMPK in rat L6 cells assessed as increase of [3H]dGlc uptake after 5 hrs in presence of PI3K inhibitor wortmannin. It is filed as cell-based. A digest of the protocol: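 Myotubes treated with compound, insulin or vehicle in the absence or presence of 100 nM wortmannin or 100 nM Akt/PKB inhibitor, each added 30 min before compound or insulin. Compound C 5 μM was added 5 h before the uptake assay. Rate then measured by the standard 5-min [3H]dGlc uptake assay.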

The test system of data set [15] is L6. Kind of data set: Activation of AMPKalpha in rat L6 cells assessed as phosphorylation at Thr172 after 4 hrs by Western blot analysis. In kind it is cell-based.
For data set [16], the system named is L6. Kind of data set: Activation of AMPKalpha in rat L6 cells assessed as phosphorylation at Thr172 at 50 uM after 4 hrs by Western blot analysis relative to control. It is filed as cell-based. A digest of the protocol:
as §1

In data set [17] the test system is L6. Kind of data set: Activation of AMPKalpha in rat L6 cells assessed as phosphorylation at Thr172 at 100 uM after 1 hr by Western blot analysis. It is filed as cell-based. A digest of the protocol: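 L6 myotubes exposed for the indicated times to test compound (100 μM in the first series; 50–150 μM in the second) or 4 mM AICAR. Whole-cell lysates immunoblotted for pThr172-AMPKα, AMPKα and α-tubulin; band densities from three independent experiments vs respective controls.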

For data set [18], the system named is Mus musculus. The data set is described as follows: Antidiabetic activity in po dosed KKAy mouse assessed as reduction of blood glucose level. It is filed as functional, organism-based.
Data set [19] deals with L6. Kind of data set: Activation of AMPKalpha in rat L6 cells assessed as phosphorylation at Thr172 at 150 uM after 4 hrs by Western blot analysis relative to control. It is filed as cell-based. A digest of the protocol:
as §1

A word on the half-life: it is the time in which the quantity being followed falls by half. Read a low half-life as fast loss.

Sequence of 5'-AMP-activated protein kinase catalytic subunit alpha-2 (Rattus norvegicus) (Q09137 whole entry): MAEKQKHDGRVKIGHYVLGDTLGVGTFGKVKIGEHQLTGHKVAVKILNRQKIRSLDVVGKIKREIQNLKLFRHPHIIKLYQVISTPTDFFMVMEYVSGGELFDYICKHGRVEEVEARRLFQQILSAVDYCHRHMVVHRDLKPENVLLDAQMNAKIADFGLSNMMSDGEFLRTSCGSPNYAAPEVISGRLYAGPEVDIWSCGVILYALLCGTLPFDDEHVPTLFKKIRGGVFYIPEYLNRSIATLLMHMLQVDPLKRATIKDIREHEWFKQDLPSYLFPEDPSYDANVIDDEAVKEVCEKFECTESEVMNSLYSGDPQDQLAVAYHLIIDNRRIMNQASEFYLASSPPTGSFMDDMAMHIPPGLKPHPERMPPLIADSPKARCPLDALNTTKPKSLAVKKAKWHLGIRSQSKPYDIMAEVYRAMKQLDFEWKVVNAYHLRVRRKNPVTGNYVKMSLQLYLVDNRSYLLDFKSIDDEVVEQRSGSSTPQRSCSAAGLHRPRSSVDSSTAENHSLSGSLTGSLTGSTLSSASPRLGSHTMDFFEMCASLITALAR
Sequence of 5'-AMP-activated protein kinase catalytic subunit alpha-2 (Homo sapiens) (P54646 whole entry, looked up): as the sequence (Q09137 whole entry) above, with V114M, Q150H, I241V, T348S, M355S, V502F, S505T, N509S, A528V, A549T counted along it
Sequence of Cytochrome P450 2C19 (P33261 whole entry): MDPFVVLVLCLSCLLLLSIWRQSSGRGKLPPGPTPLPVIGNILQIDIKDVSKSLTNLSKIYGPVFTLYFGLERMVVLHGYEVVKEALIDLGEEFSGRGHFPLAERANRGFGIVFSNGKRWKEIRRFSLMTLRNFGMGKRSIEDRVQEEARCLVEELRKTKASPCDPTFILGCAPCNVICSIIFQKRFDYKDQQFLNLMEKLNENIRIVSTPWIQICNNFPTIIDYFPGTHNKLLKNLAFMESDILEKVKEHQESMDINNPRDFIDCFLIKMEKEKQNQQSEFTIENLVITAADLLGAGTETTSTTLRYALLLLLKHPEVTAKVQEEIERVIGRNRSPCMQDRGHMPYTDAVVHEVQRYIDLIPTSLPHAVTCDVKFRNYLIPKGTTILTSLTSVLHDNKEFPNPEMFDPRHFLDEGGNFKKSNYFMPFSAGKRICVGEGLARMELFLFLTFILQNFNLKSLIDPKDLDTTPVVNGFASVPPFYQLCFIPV
Sequence of Cytochrome P450 2C9 (P11712 whole entry): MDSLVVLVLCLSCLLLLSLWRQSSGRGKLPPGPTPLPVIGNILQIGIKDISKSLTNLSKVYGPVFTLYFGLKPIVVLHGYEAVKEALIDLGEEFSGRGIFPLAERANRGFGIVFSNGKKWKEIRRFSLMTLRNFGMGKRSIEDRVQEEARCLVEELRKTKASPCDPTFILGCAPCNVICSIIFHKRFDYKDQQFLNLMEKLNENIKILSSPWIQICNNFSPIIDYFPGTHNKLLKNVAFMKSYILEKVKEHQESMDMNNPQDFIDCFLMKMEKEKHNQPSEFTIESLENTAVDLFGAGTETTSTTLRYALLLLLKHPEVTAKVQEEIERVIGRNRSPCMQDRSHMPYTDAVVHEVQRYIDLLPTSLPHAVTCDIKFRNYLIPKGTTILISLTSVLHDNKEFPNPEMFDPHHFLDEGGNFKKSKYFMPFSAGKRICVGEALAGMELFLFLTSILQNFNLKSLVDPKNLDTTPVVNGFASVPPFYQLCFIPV

With `CCOc1ccc2nc(SCc3nc4ccccc4s3)sc2c1`, the half-life at 2 µM in data set [1] was 2.4 min. In addition, the fold change (FC) in data set [2] amounted to 4.3; in data set [5] it was 5.2; in data set [6] it was 1.62; in data set [7] it was 7.6; in data set [9], 4.7; in data set [10] it was 1.09. In addition, the fold change (FC) is 6 in data set [16] and 7.6 in data set [19]. Also, the outcome in [3], in [11], in [12], in [14] and in data set [17] was Active. The “inhibition (INH)” value in data set [4] and in data set [8] was “Not Active” each time. The outcome in data set [13] and in data set [18] was inactive. In addition, the Activity result in data set [15] is “Dose-dependent effect”.
